Bioassay records as filed in PubChem BioAssay.
hERG protect = compounds protecting human hERG from proarrhythmic drug block | CHO-hERG, FluxOR thallium flux, dofetilide IC70 present | activation (rescue from dofetilide block), less the hit threshold, % at 10 µM | 310,000 tested, 0.51% active | Q12809;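 active means activation above the mean of controls blocked by dofetilide plus 5 SD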;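 further: thallium influx through hERG after potassium depolarization seen as dye fluorescence rise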
KCNK9 block = blocks the human KCNK9 two-pore domain potassium channel; Q9NPC2; HEK293 KCNK9, FluxOR thallium flux fluorescence; active compounds read low; B-score at 10 µM; 310,000 tested, 1.2% active; AID 488922;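 active means ratio B-score over 3 SD below the library mean, with starting fluorescence within 5 SD of its mean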;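 further: negative B-score means less thallium flux so channel inhibition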
KCNK3 inh = human KCNK3 channel inhibition, primary screen. O14649. CHO-KCNK3 thallium flux, FluxOR fluorescence; active compounds read low. B-score at 10 µM. 340,000 tested, 0.84% active. AID 602410;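 active means B-score under library mean minus 4 SD, starting fluorescence ratio at most library mean plus 5 SD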;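 further: more negative B-score means stronger inhibition of thallium flux through KCNK3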
Target sequence (O14649 whole entry, looked up): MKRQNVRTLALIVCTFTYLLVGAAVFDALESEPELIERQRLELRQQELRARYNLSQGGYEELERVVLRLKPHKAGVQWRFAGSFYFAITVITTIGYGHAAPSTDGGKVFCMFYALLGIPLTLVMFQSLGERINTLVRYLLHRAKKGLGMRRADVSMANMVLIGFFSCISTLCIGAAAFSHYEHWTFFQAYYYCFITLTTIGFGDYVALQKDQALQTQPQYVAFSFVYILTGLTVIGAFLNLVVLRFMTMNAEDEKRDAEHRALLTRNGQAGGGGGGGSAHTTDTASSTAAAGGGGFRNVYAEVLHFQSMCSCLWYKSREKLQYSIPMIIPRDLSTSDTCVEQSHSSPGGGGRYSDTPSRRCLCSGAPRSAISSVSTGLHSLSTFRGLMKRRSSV
KCNQ1 act = potentiates or activates the human KCNQ1 potassium channel. P51787. B-score at 10 µM. AID 2648. CHO-K1 KCNQ1, thallium flux FluxOR fluorescence; active compounds read high. 310,000 tested, 0.35% active;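 active means fluorescence ratio B-score, a plate-corrected score, at least three library SD, with initial intensity B-score within 5 SD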
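Doses: Single concentration per compound, DMSO matched to controls | Test system: KCNQ1-transfected CHO-K1 cells | Timing: 90 min dye loading and 20 min compound exposure, both at room temperature | Measured by: Kinetic FluxOR thallium fluorescence, 10-s 1-Hz baseline, 110-s post-stimulus read | Medium: Assay buffer with matched DMSO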
KCNQ1 inh = blocks the human KCNQ1 potassium channel | P51787 | CHO-K1 KCNQ1, FluxOR thallium flux fluorescence; active compounds read high | B-score at 10 µM | 310,000 tested, 1.3% active;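 active means compounds whose thallium flux B-score, printed positive for inhibition, exceeds three library SD while starting fluorescence stays within three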;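 further: channel opened by potassium depolarization with thallium stimulus after 20 min compound exposure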
* = called active by the depositor; i = inactive; . = no result given. Hits are enriched below; roughly 3.1% of the tested compounds scored in any of these assays.

SMILES | hERG protect | KCNK9 block | KCNK3 inh | KCNQ1 act | KCNQ1 inh
Cc1nc(C(=O)Nc2cc(Cl)ccc2Cl)nn1-c1cc(OC(C)C)c(Cl)cc1Cl | -9 | i | i | i | i
O=C(N/N=C/c1ccccc1)c1ccc(OCc2ccccc2)cc1 | -17 | i | i | i | i
O=[N+]([O-])c1ccc(Cl)c(CN2CCN(c3ncccn3)CC2)c1 | -13 | i | i | i | i
O=C(CCc1ccccc1)N[C@@H]1c2ccccc2CC[C@H]1OCc1ccccc1 | . | . | i | . | .
Cc1ccc(-n2ncc3c(=O)n(CC(=O)N4CCN(c5ccccc5F)CC4)cnc32)cc1C | 0 | i | i | 7* | i
CN(C(=O)c1cccc(NC(=O)Cc2cccc([N+](=O)[O-])c2)c1)C1CCCC1 | . | . | i | . | .
CCOC(=O)C1=C(CC)OC(N)=C(C#N)C1c1cccs1 (stereo unspecified) | -2 | i | i | i | i
COc1ccc(/C=N\NC(=O)c2ccccc2F)cc1COc1ccc(F)cc1 | -1 | i | i | i | i
CCCCNC(=O)c1sc(=S)n2c1[nH]c(=O)c1ccc(C(=O)NCCc3ccc(OC)c(OC)c3)cc12 | -20 | i | -10* | i | i
COc1ccc(C(=O)C2CCCN(Cc3cccn3-c3ccccn3)C2)cc1F (stereo unspecified) | -29 | i | i | i | i
Cc1ccc(S(=O)(=O)N(C)C)cc1NC(=S)Nc1cccc2ccccc12 | -5 | -7.1* | i | i | i
Cc1ccc(NC(=O)NNC(=O)c2cc3ccccc3cc2O)c(C)c1 | 0 | i | i | i | i
CCNc1nc(NCC)n2c(SCC(=O)Nc3ccccc3)nnc2n1 | 6.5* | i | i | i | i
Cc1ccc(C2C(C#N)=C(N)OC3=C2C(=O)CC(C)(C)C3)s1 (stereo unspecified) | -2 | i | i | 9* | i
O=C(CN1C(=O)NC2(CCCCCCC2)C1=O)Nc1ccc(Br)cc1Br | . | . | i | . | .
Nc1nc(Nc2ccc(Cl)cc2)nc(NCc2ccco2)c1[N+](=O)[O-] | -2 | i | i | i | i
O=C(NC(=S)N1CCN(c2ccc(F)cc2)CC1)c1cccs1 | 15* | i | i | 13* | i
COc1ccc(OC)c(C2C3CN(C(C)C)CC=C3C(C#N)=C(N)C2(C#N)C#N)c1 (stereo unspecified) | -13 | i | i | i | 6*
CN(CC(=O)NCc1ccccc1)CC(=O)Nc1ccc(Cl)c(C(F)(F)F)c1 | . | . | -9.4* | . | .
O=C(NC(=S)N1CCN(c2c(Cl)cccc2[N+](=O)[O-])CC1)c1cccs1 | 3 | i | i | 49* | i
COc1cccc(OC)c1C(=O)Nc1ccc(C(=O)NCc2ccccc2)cc1 | -12 | i | i | i | i
Fc1cccc2sc(Nc3nnc(-c4ccccc4)o3)nc12 | 51* | i | i | 66* | i
O=C1/C(=C\c2ccccc2)SC(=S)N1CCC(=O)N1CCCCC1CCO (stereo unspecified) | -10 | i | i | i | i
c1ccc(-c2cc(N3CCOCC3)nc3ccccc23)cc1 | -5 | i | i | i | 6*
O=[N+]([O-])c1ccc(N/N=C2\CC3CC=CC23)c([N+](=O)[O-])c1 (stereo unspecified) | -15 | i | i | i | 9*
SMILES | hERG protect | KCNK9 block | KCNK3 inh | KCNQ1 act | KCNQ1 inh
O=C(CN(C(=O)CNC(=O)c1cccs1)c1ccccc1F)NC1CCCC1 | -8 | i | i | i | i
CCOc1cc(NC(=O)C2CC2)c(OCC)cc1NC(=O)c1cc(OC)c(OC)c(OC)c1 | -10 | i | i | i | i
Cc1ccc2nc(SCCCCOc3ccccc3)[nH]c2c1 | -2 | i | -9.9* | i | i
CCCN(CCC)S(=O)(=O)c1ccc(C(=O)OCCN2C(=O)c3cccc4c(N5CCOCC5)ccc(c34)C2=O)cc1 | -18 | i | i | i | 10*
COc1ccc(C2SCC(=O)N2c2nnc(C34CC5CC(CC(C5)C3)C4)s2)cc1 (stereo unspecified) | -6 | i | i | i | i
O=C(NC1CC1)c1cccc(NC(=O)C2CCCC2)c1 | . | . | i | . | .
CCCc1cc2c(-c3ccccc3)cc(=O)oc2cc1OCc1ccc(C(=O)O)o1 | -13 | i | i | 9* | i
O=C1C(=O)N(C2CCS(=O)(=O)C2)C(c2cccc(O)c2)/C1=C(/O)c1ccc(Cl)cc1 (stereo unspecified) | -8 | i | i | i | i
COc1ccc(NC(=O)N(C)C[C@H]2Oc3ccc(NS(=O)(=O)c4c(C)noc4C)cc3C(=O)N([C@H](C)CO)C[C@@H]2C)cc1 | . | . | i | . | .
O=C(CCc1ccc(O)cc1)NNC(=S)NCCc1ccccc1 | -7 | i | i | i | i
CC1(c2cccc3ccccc23)OC(=O)c2ccccc21 (stereo unspecified) | . | . | i | . | .
CCn1c(C(=O)N2CCCC(C(=O)NCCc3ccc(C)cc3)C2)cc2sccc21 (stereo unspecified) | . | . | i | . | .
CCc1nc2ccccc2c(=O)n1NC(=O)c1c(O)c2ccccc2n(CC)c1=O | 37* | i | i | i | i
COc1ccc(/C=C/c2cc(-c3ccc(C)cc3)o[n+]2C)cc1 | -28 | i | i | i | 9*
O=C(c1ccoc1)N1CCC2(CC1)Oc1ccc(Cl)cc1C(=O)C21CC(c2ccc(Cl)cc2)=NO1 (stereo unspecified) | -12 | i | i | i | 6*
CCOc1ccc(N(C)S(=O)(=O)c2ccc(C)c(C(=O)OCC(=O)c3c[nH]c4ccccc34)c2)cc1 | -10 | -7.6* | i | i | i
Clc1ccc(OCc2cc(-c3ccccc3)no2)c(Cl)c1 | 0 | -7.4* | i | i | i
Cc1ccccc1NC(=O)Cc1nnc(SCC(=O)N2CCOCC2)n1C | -12 | i | i | i | i
O=S(=O)(Nc1nc(-c2ccccc2)cs1)c1cc(Cl)ccc1Cl | -6 | i | i | i | 6*
C/C(CC(=O)Nc1ccc2ccccc2c1)=N\NC(=O)c1ccc(O)c(O)c1 | -6 | i | i | i | i
O=C(c1c(F)cccc1F)N(Cc1cccs1)C1CCCC1 | -8 | i | i | i | i
CN(c1ccccc1)c1nc(N)c([N+](=O)[O-])c(Nc2ccccc2F)n1 | -3 | -6.9* | i | i | i
O=C(NNc1nc(-c2ccc(Br)cc2)cs1)c1ccco1 | -6 | i | i | i | i
Nc1nc(-c2ccccc2)c(-c2ccccc2)o1 | -8 | i | i | i | i
COc1cc(C2(c3ccc(O)c(OC)c3)C(=O)Nc3c(C)cc(Br)cc32)ccc1O | -9 | i | i | 9* | i
SMILES | hERG protect | KCNK9 block | KCNK3 inh | KCNQ1 act | KCNQ1 inh
COc1cc(C(=S)N2CCOCC2)ccc1OC(=O)c1ccc([N+](=O)[O-])cc1[N+](=O)[O-] | 5.9* | i | i | i | i
Brc1ccccc1-c1nnc(CSc2nncn2-c2ccccc2)o1 | 0 | i | i | i | i
ClC(Cl)(Cl)c1nc2ccccc2n2nncc12 | -10 | i | i | i | i
CC(C)NC(=O)Nc1n[nH]c(Nc2ccc(Cl)cc2)n1 | 5.3* | i | i | i | i
CC(=O)OCCCNc1cc(Sc2nc3ccccc3s2)c2nonc2c1[N+](=O)[O-] | -11 | i | i | i | i
Cc1cc(S(=O)(=O)Nc2ccc(C(=O)N3CCN(C(=O)c4ccco4)CC3)cc2)ccc1F | 7.5* | i | i | i | i
